A selection: hits, their analogues and other compounds. The true share with any hit is near 5.8%.
GASC1 inh: inhibitors of GASC-1 (KDM4C) histone demethylase, primary screen, biochemical, single concentration HTS; GST-KDM4C 2-372, H3K9me3 peptide, LANCE TR-FRET; inhibition, % at 12.5 µM; actives 0.15% (n = 96,000); AID 720574, 2013;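 active means mean replicate inhibition above about 25%, with at least 55% of replicates also reaching it, limit read from the data, passing the limit was not always enough; inconclusive means only one of those two conditions met; inactive means neither condition met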
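Material: GST-tagged GASC-1 (JMJD2C) catalytic fragment, aa 2-372. Input: enzyme final amount 10 nM. Medium: HEPES buffer, pH 7.5, plus ascorbate. Reagent: H3K9me3 peptide substrate, Fe(II), 2-oxoglutarate. Doses: single dose. Times: reaction 30 min RT, detection step 1 h RT. Measured by: LANCE TR-FRET. Evaluation: Fall in 671/618 emission ratio as inhibition.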
Pf Dd2 growth: P. falciparum Dd2 growth inhibitors, primary screen, SYBR Green fluorescence, single dose replicates | actives 2.3% (n = 94,000) | activity change, % at 10 µM | 72 h; hits give low values; in the data active means activity change below about -80%; inconclusive means no clear call, values can overlap the other calls
T cruzi growth: T. cruzi intracellular proliferation inhibitors, primary screen, cell-based, beta-gal Tulahuen parasites, NIH3T3 host, luminescence; inhibition, % at 8.34 µM; actives 5.9% (n = 77,000); T. cruzi beta-gal in NIH3T3, GalScreen luminescence, 90 h;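 active means mean inhibition above about 93%, with at least 55% of replicates each passing it, limit read from the data, passing the limit was not always enough; inconclusive means only one of those two conditions holds; inactive means neither condition holds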
IDH1 mut inh: inhibitors of IDH1 R132H reductase, primary screen, biochemical, plate reader, single point; Isocitrate dehydrogenase [NADP] cytoplasmic (Homo sapiens), O75874; actives 0.18% (n = 70,000); inhibition, % at 10 µM; diaphorase/resazurin fluorescence, 60 min; in the data active means inhibition above about 34%; inconclusive means no clear call, values can overlap the other calls; inactive means below about 11%;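 further: 0% = DMSO and 100% = no enzyme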
Target sequence (O75874 whole entry R132H): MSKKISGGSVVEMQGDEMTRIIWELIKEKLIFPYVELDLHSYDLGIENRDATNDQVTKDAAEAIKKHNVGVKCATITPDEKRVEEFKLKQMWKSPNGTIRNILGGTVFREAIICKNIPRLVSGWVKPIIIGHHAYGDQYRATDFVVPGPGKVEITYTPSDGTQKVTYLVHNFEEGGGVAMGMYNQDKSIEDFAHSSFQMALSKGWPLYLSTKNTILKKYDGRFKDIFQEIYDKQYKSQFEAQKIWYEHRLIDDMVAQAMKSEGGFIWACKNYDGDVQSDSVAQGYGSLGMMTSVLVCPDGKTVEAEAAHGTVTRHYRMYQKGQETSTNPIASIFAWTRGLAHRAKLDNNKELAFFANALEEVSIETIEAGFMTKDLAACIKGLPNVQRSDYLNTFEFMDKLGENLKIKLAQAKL
Active calls of the source: *; u = inconclusive; x = no result given; ! = not active in a repeat.

SMILES	GASC1 inh	Pf Dd2 growth	T cruzi growth	IDH1 mut inh
C[C@H](CO)N1C[C@H](C)[C@@H](CN(C)Cc2ccc3c(c2)OCO3)Oc2ncc(/C=C/c3ccccc3)cc2C1=O	7.2	-58.9	92.3	-2.5
COc1ccc2c3c([nH]c2c1)[C@H](CO)N(S(C)(=O)=O)CC31CCN(C(=O)Nc2ccccc2)CC1	x	-82.8*	x	x
COc1ccc(S(=O)(=O)N(C)C[C@H]2OCCCC[C@H](C)Oc3ccc(NC(=O)Nc4ccccc4)cc3C(=O)N([C@@H](C)CO)C[C@H]2C)cc1	-0.2	-83.3*	48.7	x
C[C@@H]1CN([C@H](C)CO)C(=O)c2cc(NC(=O)Nc3cccc4ccccc34)ccc2O[C@@H](C)CCCCO[C@@H]1CN(C)CC1CCCCC1	-4.6	-88.3*	121.8	x
C[C@@H]1CN([C@@H](C)CO)C(=O)c2cccc(NC(=O)Nc3ccccc3)c2O[C@@H]1CN(C)C(=O)Nc1ccccc1	0.3	-91.4*	59.0	x
C[C@@H]1CN([C@@H](C)CO)C(=O)c2ccccc2-c2ccccc2CO[C@H]1CN(C)C(=O)Nc1cccc(F)c1	1.5	-83.4*	22.4	x
COc1ccc(C#Cc2cccc(-c3nc(C(=O)N[C@@H]4CCN(Cc5ccccc5)C4)cc4c3[C@H](CCO)N(S(=O)C(C)(C)C)C4)c2)cc1OC (stereo partly drawn)	x	-84.4*	x	x
CN(C)CC#Cc1ccc([C@@H]2[C@H]3CN(C(=O)c4ccc(F)cc4)CC(=O)N3[C@H]2CO)cc1	1.9	4.0	x	x
COc1ccc(S(=O)(=O)Nc2ccc3c(c2)CC(=O)N([C@H](C)CO)C[C@H](C)[C@@H](CN(C)Cc2ccc(C(=O)Nc4ccccc4N)cc2)O3)cc1	-4.7	-85.4*	48.6	0.0
C[C@@H]1CN([C@H](C)CO)C(=O)c2cccc(NC(=O)c3ccc(-c4nccs4)cc3)c2O[C@H]1CN(C)Cc1ccc(C(=O)Nc2ccccc2N)cc1	-1.3	-90.8*	71.8	0.4
N#C[C@H]1[C@H](c2ccc(C#Cc3ccc(F)cc3)cc2)[C@@H](CO)N1C(=O)C1CCC1	-0.2	-62.5	92.9	x
C[C@H](CO)N1C[C@H](C)[C@@H](CN(C)Cc2cccc(C(=O)Nc3ccccc3N)c2)OCc2ccccc2-c2c(n(C)c3ccccc23)C1=O	6.7	-91.2*	x	x
COc1ccc(S(=O)(=O)N(C)C[C@@H]2OCCCC[C@@H](C)Oc3ccc(NC(=O)CCC(F)(F)F)cc3C(=O)N([C@@H](C)CO)C[C@@H]2C)cc1	-0.9	-81.3*	45.9	x
CCCNC(=O)N(C)C[C@@H]1Oc2cc(-c3cccnc3)ccc2S(=O)(=O)N([C@H](C)CO)C[C@H]1C	0.1	30.4	10.0	1.6
Cc1ccc(S(=O)(=O)N(C)C[C@H]2OCCCC[C@H](C)Oc3ccc(NC(=O)NC4CCCCC4)cc3C(=O)N([C@H](C)CO)C[C@H]2C)cc1	-0.6	-82.7*	85.4	-10.2
CCCNC(=O)C[C@H]1CC[C@H]2[C@@H](COc3ccc(NC(=O)c4cc(C)on4)cc3C(=O)N2C)O1	3.7	-20.7	5.6	x
CN(C)C(=O)c1cccc(-c2ccc([C@@H]3[C@H](CO)N4CCCCN(Cc5cccnc5)C[C@@H]34)cc2)c1	-0.9	-5.5	13.4	x
CO[C@@H]1CN(C)C(=O)c2cc(NC(=O)c3ccc(Oc4ccccc4)cc3)ccc2OC[C@@H](C)NC[C@@H]1C	-1.4	-92.0*	7.1	-0.2
O=C(CN1CCOCC1)N1CC(=O)N2[C@H](CO)[C@H](c3ccc(/C=C/c4ccccc4)cc3)[C@@H]2C1	2.9	11.9	x	x
CC(C)CC#Cc1ccc2c(c1)O[C@@H](CN(C)C(=O)NC(C)C)[C@H](C)CN([C@@H](C)CO)S2(=O)=O	-0.4	-32.6	57.6	36.0*
COc1ccc2c3c(n(C)c2c1)[C@H](CO)N(Cc1ccc2c(c1)OCO2)CC31CN(C(=O)c2ccc3c(c2)OCO3)C1	-0.7	-88.4*	x	x
C[C@H]1CN([C@@H](C)CO)C(=O)c2cccc(NC(=O)Nc3ccc(F)cc3)c2O[C@@H]1CN(C)Cc1ccc(C(=O)Nc2ccccc2N)cc1	-0.5	-83.2*	x	-0.5
COc1ccc2c3c([nH]c2c1)[C@H](CO)N(C(=O)Nc1ccc(F)cc1)CC31CCN(C(=O)Cc2ccncc2)CC1	-2.9	-83.5*	x	x
C[C@H](CO)N1C[C@H](C)[C@@H](CN(C)C(=O)[C@H](C)c2ccccc2)OCc2ccccc2-c2c(n(C)c3ccccc23)C1=O	-1.6	-93.8*	x	x
COc1ccc(NC(=O)N(C)C[C@H]2Oc3c(NC(=O)CCCCCC(=O)Nc4ccccc4N)cccc3C(=O)N([C@H](C)CO)C[C@H]2C)cc1	1.6	-86.7*	x	-0.3
SMILES	GASC1 inh	Pf Dd2 growth	T cruzi growth	IDH1 mut inh
COc1ccc(-c2nnc(SCC(=O)O)n2-c2ccccc2)cc1	x	x	x	0.4
C[C@@H]1CCCCO[C@@H](CN(C)C(=O)Cc2ccccc2)[C@@H](C)CN([C@H](C)CO)C(=O)c2cc(NC(=O)Nc3cccc4ccccc34)ccc2O1	-2.0	4.9	53.7	x
C[C@H](CO)N1C[C@H](C)[C@H](CN(C)Cc2ccc(Oc3ccccc3)cc2)Oc2ccc(NC(=O)Nc3ccc(C(F)(F)F)cc3)cc2C1=O	-1.1	-88.3*	68.9	x
O=C(NCC[C@@H]1CC[C@@H](NS(=O)(=O)c2cccc(Cl)c2)[C@@H](CO)O1)c1cnccn1	-0.1	13.7	-31.2	0.2
C[C@@H]1CN([C@H](C)CO)S(=O)(=O)c2ccc(-c3cncnc3)cc2O[C@@H]1CN(C)C(=O)Cc1ccncc1	0.7	25.9	30.6	3.5
C[C@H]1CN([C@@H](C)CO)C(=O)Cc2cc(NC(=O)C3CCCCC3)ccc2O[C@@H]1CN(C)CC1CCCCC1	3.5	-13.2	63.5	-0.5
C[C@@H]1CN([C@@H](C)CO)C(=O)c2cccc(NC(=O)Nc3ccc(C(F)(F)F)cc3)c2O[C@H]1CN(C)Cc1ccc(C(=O)Nc2ccccc2N)cc1	0.8	-85.2*	x	x
COc1cccc(NC(=O)N2[C@H](CO)[C@H](c3ccccc3)[C@H]2CNC(C)C)c1	1.6	-67.1	61.3	x
C[C@@H]1CN([C@@H](C)CO)C(=O)Cc2cc(N(C)C)ccc2O[C@@H]1CN(C)Cc1ccc(Cl)c(Cl)c1	x	-0.4	66.9	0.0
Cc1noc(C)c1NC(=O)N(C)C[C@H]1OCCCC[C@H](C)Oc2ccc(NS(=O)(=O)c3ccccc3)cc2C(=O)N([C@H](C)CO)C[C@@H]1C	-0.4	-26.5	-22.5	x
CCCN(C)C[C@@H]1OCCCC[C@@H](C)Oc2ccc(NS(=O)(=O)c3ccc(Cl)cc3)cc2C(=O)N([C@H](C)CO)C[C@@H]1C	-0.5	-60.9	-1.9	0.4
C[C@@H]1CN([C@H](C)CO)C(=O)c2cc(NC(=O)NC3CCCCC3)ccc2O[C@@H](C)CCCCO[C@H]1CN(C)C(=O)CCC(F)(F)F	-1.6	5.6	-17.1	x
CC(C)NC(=O)Nc1ccc2c(c1)C(=O)N([C@H](C)CO)C[C@@H](C)[C@H](CN(C)C(=O)Nc1ccc(C(F)(F)F)cc1)OCCCC[C@@H](C)O2	-0.4	-52.5	89.1	x
O=C(C1CC1)N1CC(=O)N2[C@H](CO)[C@@H](c3ccc(C#CCc4ccccc4)cc3)[C@@H]2C1	1.7	-87.5*	x	x
C[C@@H]1CCCCO[C@H](CN(C)Cc2ccc3c(c2)OCO3)[C@H](C)CN([C@H](C)CO)C(=O)c2cc(NS(=O)(=O)c3ccc(Cl)cc3)ccc2O1	1.8	-82.8*!	81.0	-0.8

Assay outcomes from PubChem BioAssay.
